Shown is part of a subset that was picked to be rich in hits.
INS promoter act: TRM-6 insulin promoter activation; TRM-6 cells (human fetal islet line), insulin promoter eGFP reporter, imaging; plate-scaled: unstimulated 0, stimulated control 100; activation, % at 2 µM; 130,000 tested, 0.81% active; AID 1296;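 active means activation at 2 µM above a set limit, confirmed on inspection of the cell images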;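 further: share of cells whose green reporter signal exceeds an intensity cutoff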
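Assay system: TRM-6 human fetal islet cells, insulin promoter–eGFP reporter; Also added: 0.75 µM tamoxifen as reporter inducer; Schedule: 15 h tamoxifen pre-treatment, 48 h compound treatment at 37 °C; Signal: fixed-cell fluorescence microscopy, eGFP plus Hoechst; Read-out: percent activation from GFP-positive cell fraction; Control set: stimulated and unstimulated wells.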
Of the large screens only hits and unclear results are named; the others gave an inactive call.

Cc1cccc(NC(=S)N/C(=N/S(=O)(=O)c2ccccc2)c2ccccc2)c1	none
CN(C)C=Nc1nonc1-c1ncn[nH]1	none
Cc1cc(NC(=O)CCSc2ccccc2)ccc1Br	none
O=C(NCc1cccnc1)c1cc(-c2ccccc2)on1	none
COc1ccc(NC(=O)C(NC(=O)CC2NC(=O)NC2=O)c2ccccc2)cc1 (centres undefined)	none
O=c1cc(N2CCOCC2)cnn1-c1ccccc1	none
O=C(NCc1ccccc1)N1CCC(n2cnc3cc(F)ccc32)CC1	none
COc1ccc(CNC(=O)c2cnn3c(C(F)F)cc(C)nc23)cc1OC	none
CCOC(=O)N1CCC(NC(=O)C(NS(=O)(=O)c2ccc3c(c2)CCN3C(C)=O)C(C)C)CC1 (centres undefined)	none
COCCCNC(=O)C1CC(=O)N(Cc2ccc(OC)cc2)C1 (centres undefined)	none
COc1cc(NC(=O)CN(C)C2CCCCC2)c(C)cc1[N+](=O)[O-]	none
O=C(CCc1ccc(S(=O)(=O)NCCc2ccccc2)cc1)N1CCN(Cc2ccc3c(c2)OCO3)CC1	none
Cc1ccc(NC2SC(=O)N(CC(=O)O)C2=O)cc1 (centres undefined)	none
Cc1ccc(S(=O)(=O)CNC(=S)c2cccc(Cl)c2)cc1	none
Cc1cccc(-c2n[nH]c(=S)n2/N=C/c2ccc(C)s2)c1	none
Cc1ccc(C)c(-n2nnnc2SCC(=O)NCCC2=CCCCC2)c1	INS promoter act 708.3
O=C(NCCCN1CCOCC1)c1cc(-c2ccccc2)on1	none
COc1ccc(CCNC(=O)CSc2ncn[nH]2)cc1	none
CC1=C(C(=O)OC(C)C)C(c2cn(-c3ccccc3)nc2-c2cccs2)NC(=O)N1 (centres undefined)	none
NC(=O)CSC1=Nc2ccccc2C2=NC(c3ccccc3)C(=O)N12 (centres undefined)	none
Cc1cc(C)cc(-n2nnnc2-c2cn(C)nc2C(F)(F)F)c1	INS promoter act 132
CC(C)OP(=O)(OC(C)C)C(C)NC(=O)Cc1ccccc1 (centres undefined)	none
Cc1ccccc1CN1C(=O)CSc2ccc(C(=O)N3CCOCC3)cc21	none
CCCCOC(=O)c1ccc(N/C(=N\S(=O)(=O)c2ccccc2)c2ccccc2)cc1	none
CSc1cccc(NC(=O)CSc2ccc(C)cc2)c1	none
CCOC(=O)N1CCC(=NNC(=O)c2cc3ccccc3cc2O)CC1	none
Cc1cc(C)n(CCc2nc(-c3ccc(-c4ccccc4)cc3)cs2)n1	none
COc1cc(C2C(C#N)=C(N)OC3=C2C(=O)CC(C)(C)C3)ccc1OC(=O)N1CCOCC1 (centres undefined)	INS promoter act 600.0
CC1Cc2ccccc2N1C(=O)c1cc2sccc2n1Cc1ccc(F)cc1 (centres undefined)	none
O=C(/C=C/c1c(Cl)cccc1Cl)NCCc1ccccc1	none
CCOC(=O)C(C)Sc1nc2ccccc2c(=O)n1CC (centres undefined)	INS promoter act 425.7
Cc1c(OCc2ccc([N+](=O)[O-])cc2)ccc2c3c(c(=O)oc12)CCC3	none
O=C(Cn1c(C(F)(F)F)nc2ccccc21)c1ccc(F)cc1	INS promoter act 84
Cn1nc(-c2ccccc2)c2nc3ccccc3nc21	INS promoter act 150
Nc1c(C(O)(C(F)(F)F)C(F)(F)F)ccc2ccccc12	none
Nc1c(C(=O)NCc2ccccc2)sc2nc(N3CCOCC3)c3c(c12)CCCC3	none
COc1ccc(NS(=O)(=O)c2cc(C(=O)N3CCN(C(C)=O)CC3)ccc2Cl)cc1	none
Cn1nnnc1SCC(=O)Nc1ccccn1	INS promoter act 93
CC(=O)c1cn(CC(=O)NCc2ccc3c(c2)OCO3)c2ccccc12	none
COc1ccc(N2C(=O)C(CC(N)=O)N(NC(=O)c3cccc(OC)c3)C2=S)cc1 (centres undefined)	none
O=C(CCC(=O)N1CCc2ccccc21)N1CCc2ccccc21	INS promoter act 569
O=C(NCc1ccccc1)Nc1cccn(Cc2ccccc2Cl)c1=O	none
COc1cc(OC)c(NC(=O)CCNS(=O)(=O)c2ccc3c(c2)oc(=O)n3C)cc1Cl	none
CC1(C)NC(=O)N(CC(O)COc2ccccc2-c2ccccc2)C1=O (centres undefined)	none
CC(=O)NC(=S)Nc1ccc(S(=O)(=O)Nc2nc(C)cc(C)n2)cc1	none
O=C(CC1NC(=O)NC1=O)Nc1cccc2ccccc12 (centres undefined)	INS promoter act 569.2
COc1cc(C(=O)Nc2ccccc2C2COC(=O)C2=N)cc(OC)c1OC (centres undefined)	none
O=C(OCC(=O)c1c[nH]c2ccccc12)c1cc2ccccc2cc1O	none
Cc1cc2c(ncn2C)c(NS(=O)(=O)c2ccc(Cl)cc2)c1C	none
CC(C)(C)NC(=O)CSc1nnc(-c2ccncc2)o1	none
OC(CN1CCN(c2ccccc2)CC1)Cn1c2ccccc2c2ccccc21 (centres undefined)	none
COC(=O)c1nn(-c2ccccc2)c(Sc2ccc(Br)cc2)c1/C=N/O	none
COc1ccccc1CC(NC(C)=O)C(=O)N1CCN(C(=O)Nc2ccccc2Cl)CC1 (centres undefined)	none
O=C(Nc1ccc(Oc2cccnc2)cc1)c1ccccc1F	none
O=S(=O)(/N=C(/Nc1ccccn1)c1ccccc1)c1ccccc1	INS promoter act 196
Cc1cc(NC(=O)CCCC(=O)NCc2cccs2)no1	none
COc1ccc(CNC(=O)c2nnn(-c3cccc(C(F)(F)F)c3)c2N)cc1	none
Cc1[nH]c2ccccc2c1C(=O)COC(=O)Cn1c(C(F)(F)F)nc2ccccc21	none
CCCS(=O)(=O)N1CCN=C1SCc1ccc(C)cc1	none
COCCn1c(SCc2ccccc2F)nc2ccccc2c1=O	none
CC(C)(C)c1cc(C(=O)NCc2ccccc2)ccn1	none
COC(=O)/C=C1/N/C(=N\c2nc(C)cc(C)n2)N(c2ccccc2)C1=O	none
O=C(CSc1nc2ccccc2[nH]1)N1CCN(S(=O)(=O)c2ccc(Cl)cc2)CC1	INS promoter act 97
COc1cccc(CC(Cc2nc3ccccc3[nH]2)c2nc3ccccc3[nH]2)c1 (centres undefined)	none
CCOC(=O)N1CCN(C(=O)CSc2ncccn2)CC1	INS promoter act 185.7
CCCCN1C(=O)/C(=C/C=C2\SCCN2C)SC1=S	INS promoter act 407.7
CC(C)(C)C1CCc2c(C(=O)NNC(=O)CCC(=O)O)csc2C1 (centres undefined)	none
O=[N+]([O-])c1ccc(-n2cccc2/C=N/Nc2nc(N3CCCCC3)nc(N3CCCCC3)n2)cc1	none
Cn1c(=O)c(-c2ccccc2)nc2ccccc21	none
CC(C)C(=O)Nc1cccc(S(=O)(=O)c2cccc(NC(=O)C(C)C)c2)c1	INS promoter act 487.5
COc1ccc(N=C2SC(C(=O)Nc3ccc(OC)cc3)CC(=O)N2CCN2CCOCC2)cc1 (centres undefined)	none
CCOC(=O)N1CCN(C(=O)CCNS(=O)(=O)c2ccc3c(c2)c(=O)n(C)c(=O)n3C)CC1	INS promoter act 292.9
O=C(NCCCn1ccnc1)C(=O)Nc1ccccc1	none
CCC(=O)c1ccc(OCC(=O)NCCc2ccccn2)cc1	none
O=C(NCN1C(=O)C2C3C=CC(C3)C2C1=O)Nc1nccs1 (centres undefined)	none
CCC(C)(C(=O)NC1CCCC1)N(Cc1cccs1)C(=O)Cc1cccs1 (centres undefined)	INS promoter act 83
COc1ccccc1NC(=O)CNS(=O)(=O)c1ccccc1	none
COCCn1c(C)cc(C(=O)CSc2nnc3scc(-c4ccc(Cl)cc4)n23)c1C	none

Screening results: PubChem, Columbia University Molecular Screening Center
